{"data": "Experimental data from different studies", "mode": "inhibitor", "SLCO1B3 S112A": "Solute carrier organic anion transporter family member 1B3 (SLCO1B3, Homo sapiens, UniProt Q9NPD5, S112A)", "HDAC4": "Histone deacetylase 4 (HDAC4, Homo sapiens, UniProt P56524)", "SLC2A9": "Solute carrier family 2, facilitated glucose transporter member 9 (SLC2A9, Homo sapiens, UniProt Q9NRM0)", "VCP": "Transitional endoplasmic reticulum ATPase (VCP, Homo sapiens, UniProt P55072)", "BLK": "Tyrosine-protein kinase Blk (BLK, Homo sapiens, UniProt P51451)", "P4HB": "Protein disulfide-isomerase (P4HB, Homo sapiens, UniProt P07237)", "SLCO1B3 M233I": "Solute carrier organic anion transporter family member 1B3 (SLCO1B3, Homo sapiens, UniProt Q9NPD5, M233I)", "note": "Lines come from different studies, so protocols differ."}
{"Compound": "CN(Cc1cnc2nc(N)nc(N)c2n1)c1ccc(C(=O)N[C@@H](CCC(=O)O)C(=O)O)cc1", "target": "SLCO1B3 S112A", "assay": "transporter uptake, radiometric", "conditions": "2 min", "IC50": "> 100 µM"}
{"Compound": "COc1ccc(N(Cc2csc(-c3ccccc3)n2)C(=O)CCCCCC(=O)NO)cc1", "target": "HDAC4", "assay": "enzyme activity", "IC50": "> 10 µM"}
{"Compound": "CCc1oc2cc(F)c(F)cc2c1C(=O)c1cc(Br)c(O)c(Br)c1", "target": "SLC2A9", "assay": "transporter uptake", "conditions": "oocytes", "IC50": "17.4 µM"}
{"Compound": "Cc1cc2c(C(N)=O)cccc2n1-c1nc2c(c(NCc3ccccn3)n1)CCCN2", "target": "VCP", "assay": "enzyme activity, ADP detection", "IC50": "0.115 µM"}
{"Compound": "O=C(NO)c1ccc(Cn2cnc3c(Nc4cccc([N+](=O)[O-])c4)ncnc32)cc1", "target": "HDAC4", "assay": "enzyme activity", "IC50": "0.531 µM"}
{"Compound": "COc1cccc2c1C(=O)c1c(O)c3c(c(O)c1C2=O)C[C@@](O)(C(=O)CO)C[C@@H]3O[C@H]1C[C@H](N)[C@H](O)[C@H](C)O1", "target": "SLCO1B3 S112A", "assay": "transporter uptake, radiometric", "conditions": "2 min", "IC50": "> 100 µM"}
{"Compound": "Cc1cc2c(C(N)=O)cccc2n1-c1nc2c(c(NCc3cccc(O)c3)n1)CCCN2", "target": "VCP", "assay": "enzyme activity, ADP detection", "IC50": "0.014 µM"}
{"Compound": "CC#CC(=O)N[C@H]1CCCN(c2c(F)cc(C(N)=O)c3[nH]c(C)c(C)c23)C1", "target": "BLK", "assay": "enzyme activity", "IC50": "0.00692 µM"}
{"Compound": "O=C(O[C@@H]1Cc2c(O)cc(O)cc2O[C@@H]1c1ccc(O)c(O)c1)c1cc(O)c(O)c(O)c1", "target": "P4HB", "assay": "enzyme activity, fluorescence", "IC50": "> 500 µM"}
{"Compound": "CC#CC(=O)N1CC[C@@H](n2c(=O)n(-c3ccc(Oc4ccccc4)cc3)c3c(N)ncnc32)C1", "target": "BLK", "assay": "enzyme activity", "IC50": "0.793 µM"}
{"Compound": "CC(=O)O[C@H]1C(=O)[C@@]2(C)[C@H]([C@H](OC(=O)c3ccccc3)[C@]3(O)C[C@H](OC(=O)[C@H](O)[C@@H](NC(=O)c4ccccc4)c4ccccc4)C(C)=C1C3(C)C)[C@]1(OC(C)=O)CO[C@@H]1C[C@@H]2O", "target": "SLCO1B3 M233I", "assay": "transporter uptake, radiometric", "conditions": "2 min", "IC50": "> 100 µM"}
{"Compound": "Cc1cc2c(C(N)=O)cccc2n1-c1nc2c(c(NCc3cccnc3)n1)CCCN2", "target": "VCP", "assay": "enzyme activity, ADP detection", "IC50": "0.115 µM"}
{"Compound": "Oc1ccc(-c2nc(-c3ccncc3)c(-c3ccc(F)cc3)[nH]2)cc1", "target": "Tau-tubulin kinase 2 (TTBK2, Homo sapiens, UniProt Q6IQ55)", "assay": "enzyme activity", "IC50": "3.62 µM"}
{"Compound": "COc1ccc(N(Cc2csc(-c3ccc(C)cc3)n2)C(=O)CCCCCC(=O)NO)cc1", "target": "HDAC4", "assay": "enzyme activity", "IC50": "> 10 µM"}
{"Compound": "Nc1cnccc1Nc1ccc(Cl)c(Cl)c1", "target": "G/T mismatch-specific thymine DNA glycosylase (TDG, Homo sapiens, UniProt Q13569)", "assay": "enzyme activity", "IC50": "> 100 µM"}
{"Compound": "O=C(O[C@@H]1[C@@H](O)[C@H](Oc2cc(O)c3c(c2)O[C@H](c2ccccc2)CC3=O)O[C@@H]2COC(=O)c3cc(O)c(O)c(O)c3-c3c(cc(O)c(O)c3O)C(=O)O[C@@H]12)c1cc(O)c(O)c(O)c1", "target": "P4HB", "assay": "enzyme activity, fluorescence", "IC50": "1.5 µM"}
{"Compound": "CCc1oc2ccccc2c1C(=O)c1cc(Br)c(O)c(Br)c1", "target": "SLC2A9", "assay": "transporter uptake", "conditions": "oocytes", "IC50": "87.6 µM"}
{"Compound": "CONC(=O)Cc1c(C)n(-c2nc3c(c(NCc4ccccc4)n2)CCCN3)c2ccccc12", "target": "VCP", "assay": "enzyme activity, ADP detection", "IC50": "0.177 µM"}
{"Compound": "CC(C)n1c(/C=C/C(O)CC(O)CC(=O)O)c(-c2ccc(F)cc2)c2ccccc21 (stereo not shown)", "target": "SLCO1B3 M233I", "assay": "transporter uptake, radiometric", "conditions": "2 min", "IC50": "11 µM"}
